Test: Toxicity liver stage against HepG2, at 10uM
Assay type: cell-based
Set-up: test concentration 10 uM, cell line HepG2-A16-CD81EGFP
Details: human, HepG2-A16-CD81EGFP cells; read-out: INHIBITION
Summary of the method: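 Uninfected HepG2-A16-CD81EGFP cells, 3 × 10^3 per well, 1536-well, plated on prespotted compound at 10 μM final, parasite-free screening media added to match infected plates; puromycin 10 μM positive, DMSO 0.5% negative; run in parallel with 48 h PbLuc assay at 37 °C, 5% CO2; viability by CellTiter-Glo luminescence, normalized to controls.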

SMILES | cytotoxicity at 10 µM [%]
CCNC(=O)[C@@H]1CN(Cc2ccccc2)C[C@H]1C(=O)c1ccc(F)cc1 | 3.38
COc1cccc(C(=O)N2CCc3nc(C4CCCN4)ncc3C2)c1 (stereo unspecified) | -7.28
CCOCC(=O)NCC(Cc1cccc(F)c1)N1CCCCC1=O (stereo unspecified) | -1.89
CCn1ccc(NC(=O)CN2C(=O)CC(C)(C)c3ccccc32)n1 | -5.01
Cc1cc(NCc2ccc(CO)cc2)n2nc(C)cc2n1 | -7.38
CCCc1nc(C)c(CNc2nc(C)nc3onc(C)c23)s1 | 1.6
O=C1C(NCc2nnc3n2CCCC3)CCCN1c1ccccc1 (stereo unspecified) | -9.69
CN(CCOc1cccc(CNC(=O)C2CC2)c1)C1CCOCC1 | -7.12
CS(=O)(=O)Cc1ccc(C(=O)NCC2Cc3ccccc3O2)cc1 (stereo unspecified) | 6.6
O=C1CCCCN1Cc1cccc(OC(F)F)c1 | 3.17
Cc1nc(CN2C(=O)CC[C@@H]3[C@H]2CCN3C(=O)c2ccccn2)cs1 | -77.7
CC(=O)c1ccc(CNC(=O)c2cc(C)nn2C)nc1C | 6.21
CCn1ccc(NS(=O)(=O)c2cccc(CSC)c2)n1 | 10.4
Cc1ccc(S(=O)(=O)CCC(=O)N(C)Cc2cnn(C)c2)cc1 | -2.9
CCn1cncc1CN(Cc1ccc(OC)cc1OC)CC1CCCO1 (stereo unspecified) | -18
Cn1cc(NC(=O)N2CCC(OCc3ccccc3)CC2)ccc1=O | -5.75
Cn1ccnc1CNC(=O)c1ccnc(C2CCNCC2)c1 | 5.8
CC(Cc1cnccn1)NC(=O)c1cccc(CC2CCNCC2)c1 (stereo unspecified) | -9.37
CCc1cc(CNC(=O)N(C2CC2)C(C)c2ccco2)on1 (stereo unspecified) | -0.335
CC(C)(C)C(=O)NCCCc1nc2ccccc2[nH]1 | 5.68
Cc1noc(C)c1CNCC1COCc2c(-c3ccoc3)nnn2C1 (stereo unspecified) | 8.85

SMILES | cytotoxicity at 10 µM [%]
Cc1nn(C)c(N(C)C)c1CNCc1cnn(Cc2ccccc2)c1 | -5.6
CCS(=O)(=O)N1CCCC2(COCCN(c3nncs3)C2)C1 (stereo unspecified) | 7.77
Cc1noc(C)c1CN(C)C(=O)NC1CCOCC1 | -14.8
CN(CC(N)=O)C(=O)C1Cc2cc(Cl)ccc2O1 (stereo unspecified) | 2.93
Cc1cc(C(=O)N2CCCCC2c2nc3cc(F)ccc3[nH]2)nn1C (stereo unspecified) | 4.42
Cc1nc(-c2ccc(CC(=O)N3CCN(C(=O)C(C)C)CC3)cc2)cs1 | 12.8
Cc1nc2c(c(N3CCC(CN4CCCC4=O)CC3)n1)CCNCC2 | 8.64
COc1ccc(C2(NC(=O)C3CC(=O)N(C)C3)CCCC2)cc1 (stereo unspecified) | 14.7
O=C(CCc1ccccc1Br)NS(=O)(=O)c1ccc2c(c1)OCCO2 | -10.7
O=C(c1ccc(F)cc1)N1CCC2(CCCN2CC2CC2)CC1 | 5.05
CC(C)N1CCC(CC(=O)NCc2cc(O)ncn2)CC1 | 7.81
COc1ccccc1C(=O)Nc1ccc(OC2CCN(C)CC2)cc1 | -4.85
O=C1[C@H]2CN(CC3CCOCC3)C[C@H]2CN1c1ccsc1 | 8.52
c1ccc(CN2CCCC[C@H]3CN(c4ncccn4)C[C@H]32)cc1 | -3.81
COc1c(CNCc2cnn(C)c2)c(C(C)C)nn1C | -7.39
Cc1cc(C)n(CC(=O)N2CCC(c3cc4cccnc4[nH]3)CC2)n1 | 16.8
CCN(CC(=O)Nc1c(C)n[nH]c1C)CC(O)c1ccc(C)cc1 (stereo unspecified) | -2.86
CC(C(N)=O)N(C)CCCc1cc(-c2ccc(F)cc2)n(C)n1 (stereo unspecified) | -4.87
CCCc1cc(=O)[nH]c(-n2nc(-c3cccs3)cc2N)n1 | 11.2
CC(C)C1CN(Cc2c[nH]cn2)CCCN1CC1CC1 (stereo unspecified) | 0.127
CC1(c2ccccc2)CCCN(C(=O)c2ccn3nnnc3c2)C1 (stereo unspecified) | 22.6

SMILES | cytotoxicity at 10 µM [%]
O=C(O)C1c2nc[nH]c2CCN1Cc1ccc(-c2ccccc2)s1 (stereo unspecified) | -9.35
c1nc(CN2CCCC(Cc3ccc(NC4CCCC4)nn3)C2)c[nH]1 (stereo unspecified) | 3.6
Cc1cccc(C(C(=O)N2CC(Oc3ccccc3F)C2)N(C)C)c1 (stereo unspecified) | -0.572
CCOc1ccccc1CC(=O)N1CCCC(c2ncc[nH]2)C1 (stereo unspecified) | -2.65
COc1c(CNCc2ccccc2Cn2ccnc2)c(C)nn1C | -9.2
CC1(C)CN(C(CNC2=NCCN2)c2ccc(Cl)cc2)CCO1 (stereo unspecified) | 8
CCN(CC)C(CNS(=O)(=O)NCc1ccccc1)c1ccco1 (stereo unspecified) | 1.53
CC1CCN(c2cncc(CCC3CCCN3)n2)CC1 (stereo unspecified) | 4.52
Cc1noc(C2CCN(Cn3cc(Br)cn3)CC2)n1 | 0.277
Cc1nc(CN2CCC23CCN(Cc2ccoc2)CC3)cs1 | -109
CN1CCN(C2COC3(CCN(Cc4cccs4)CC3)C2)CC1 (stereo unspecified) | -84.5
Cn1nc(C(=O)N2CCOCC2)cc1C(=O)Nc1c(Cl)cccc1Cl | 12
Cc1cccn2c(CC(=O)N3CCC(Oc4ncccn4)CC3)cnc12 | 6.78
CC(C)Oc1ccc(C(=O)N2CCCSCC2CN(C)C)cc1 (stereo unspecified) | 9.9
CN(C)CCOCc1cncc2c1CCN(C1CCOC1)C2 (stereo unspecified) | 9.68
NCCO[C@H]1C[C@@H](O)C12CCN(C(=O)COc1cccc(Cl)c1)CC2 | -4.32
O=C(c1ccncn1)N1CCC[C@]2(C[C@H](OCC3CC3)CO2)C1 | -81.9
CN(c1ncnc2c1CCC2)C1CCCN(c2cccnn2)C1 (stereo unspecified) | 1.72
COc1cccc(CN2CCC3(COCc4cnc(N(C)C)nc43)C2)c1 (stereo unspecified) | 11.2
Cc1ccc(CS(=O)(=O)N2CC[C@H]3[C@H]2CC(=O)N3C)cc1 | -7.33
CCNC(=O)[C@@H]1C[C@H](N)CN1Cc1ccc(-c2cc[nH]n2)o1 | -47.6

SMILES | cytotoxicity at 10 µM [%]
Cc1nc(-c2nc(C(=O)NC3CC3)c3ccccn23)cn1C(C)C | -103
O=C1CC2(CCN(CC3CCOC3)CC2)CN1Cc1cc(F)cc(F)c1 (stereo unspecified) | -18.9
C1CCC(OCCN2CCN(CCOC3CCCCC3)CC2)CC1 | -0.434
CCOc1ccc(Cl)c(C(=O)N2CCN(c3cnccn3)CC2)n1 | -4.89
NCCc1nc(N(Cc2cncs2)C2CC2)c2ccccc2n1 | -7.15
Cc1cc(C(=O)NC2CCCCNC2=O)c(=O)[nH]c1C (stereo unspecified) | -3.35
CCCn1ncc(CN(Cc2ccsc2)Cc2ccco2)c1C | 9.27
O=C(C1CCCCC1)N1C[C@@H]2CCNC[C@@H]21 | 3.47
COCCOCC(=O)N1C[C@@H]2CC[C@H](Oc3ccccc3)[C@@H]2C1 | -27.9
Cc1cccc(NC(=O)NC2CCN(C3CCOC3)CC2)c1 (stereo unspecified) | 4.24
CNC(=O)c1ccc(OC2CCN(S(C)(=O)=O)CC2)c(Cl)c1 | 1.49
COc1cccc2sc(N(C)CC(=O)NCc3nc(C)no3)nc12 | -1.53
CC(C)COC1CCN(C(=O)c2cc3ccccc3c(=O)[nH]2)CC1 | 9.05
CC(=O)c1c(C)nn(S(=O)(=O)c2ccccc2)c1C | -0.305
COc1ccc(CNC(Cn2cncn2)c2ccccc2)cc1C (stereo unspecified) | -4.33
CCc1oc(C(=O)N(C)Cc2nonc2C)cc1CN(CC)CC | -10.3
CN(C)C(=O)N1CCC(C(=O)N2CCOC(CC3CCCCC3)C2)CC1 (stereo unspecified) | 21.3
CN(C)C1CCN(C(=O)c2cc(-c3ccn(C)n3)n3ccccc23)CC1 | -117

— ChEMBL document CHEMBL4513216, “Probing the Open Global Health Chemical Diversity Library for Multistage-Active Starting Points for Next-Generation Antimalarials” (ACS Infect Dis, 2020)
